{
  "source": "paper PMC4423566",
  "about": "(Nature communications, 2015)",
  "key": {"E-Sel-Ig": {"tested_on": "E-Sel-Ig", "experiment": "Biacore binding assay, E-selectin", "summary_of_the_method": "(§1)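 Biotinylated test glycopeptide was captured on a streptavidin-coated sensor chip at low (< 5 RU) or high (60 RU) density. P-, L- or E-selectin-Ig was applied at 2.5–60 μg/mL. Kinetic parameters were fitted to a 1:1 binding model. Affinity relative to P-Sel-Ig was estimated by comparing binding at the two capture densities.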"}, "[1]": {"target": "human L-selectin Fc chimera (Homo sapiens, UniProt P14151)", "experiment": "Flow cytometry, L-selectin Fc chimera binding to human U937", "format": "cell-based", "conditions": "read-out: IC50, inhibition of PSGL-1/L-selectin interactions; human leukocytes (human U937)"}, "[2]": {"tested_on": "platelet-leukocyte aggregate formation", "experiment": "Platelet-leukocyte aggregates in mouse whole blood, dual-label flow cytometry", "format": "cell-based", "conditions": "40 μM, PAR4-activating peptide", "summary_of_the_method": "(§2)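 Anticoagulated whole blood was treated with 40 μM test compound at room temperature. Stimulation used PAR1-activating peptide 40 μM (human) or PAR4-activating peptide 200 μM (mouse). Staining was anti-CD42a-PE/anti-CD45-APC (human) or anti-CD41-PE/anti-CD45-APC (mouse). CD45+ neutrophils and monocytes were gated by side scatter and scored as % platelet-positive. Saline and anti-CD62P (5 μg/mL) were controls. Samples were run in triplicate.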"}, "P-selectin [3]": {"tested_on": "P-selectin", "experiment": "Microarray binding of glycopeptide mimics to selectin-Ig chimeras", "parameters": "species or system human and mouse", "conditions": "selectin-Ig chimeras 5-20 μg/mL, Alexa-488 anti-human IgG"}, "[4]": {"tested_on": "platelet-neutrophil binding and platelet aggregation in venules", "experiment": "TNF-α-induced venular inflammation, cremaster intravital microscopy", "format": "in vivo", "conditions": "3 hr after TNF-α; GSnP-6 4 μmol/kg IV, antibody 75 μg/mouse IV", "summary_of_the_method": "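Male C57BL/6 mice, 6–8 weeks old, received intrascrotal TNF-α (0.5 μg) 3 h before cremaster preparation. Just before imaging, test compound (4 μmol/kg), anti-CD62P or saline was given via jugular cannula. Labels were Dylight 649 anti-CD42b (platelets) and Alexa 488 anti-Gr-1 (neutrophils). Venules 30–45 μm (8–10/mouse, 5 mice) were imaged over 2 min. Platelet signal was taken as AUC normalized to vessel area, reported as median integrated fluorescence.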"}, "L-Sel-Ig": {"tested_on": "L-Sel-Ig", "experiment": "Biacore binding assay, L-selectin", "summary_of_the_method": "as §1"}, "[5]": {"experiment": "Temperature- and pH-dependent stability by RP-HPLC", "format": "physicochemical"}, "E-selectin Fc chimera": {"tested_on": "E-selectin Fc chimera", "experiment": "Flow cytometry, E-selectin Fc chimera binding to leukocytes", "format": "cell-based, human and mouse", "conditions": "GSnP-6 0 - 30 μM", "summary_of_the_method": "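Cells were heparinized mouse blood (cardiac puncture), citrated human blood, or cultured U937. They were incubated with test compound (0–30 μM) and species-matched selectin Fc chimera (2 μg/mL), then PE anti-Fc (1:100). Read-out was flow-cytometric MFI, expressed as percent inhibition versus PBS control, in triplicate. KPL1 and 4RA10 anti-PSGL-1 antibodies served as specificity checks.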"}, "mouse P-selectin": {"target": "mouse P-selectin (Mus musculus, UniProt Q01102)", "experiment": "Biacore binding assay, mouse P-selectin", "conditions": "printed as fold lower"}, "[6]": {"tested_on": "leukocyte rolling and arrest on substrates coated with ICAM-1 and E-selectin", "experiment": "In vitro flow assay on ICAM-1/E-selectin substrate under shear", "format": "cell-based, human", "conditions": "concentrations as high as 30 μM", "summary_of_the_method": "(§3)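 Aminosilanized glass was coated with human ICAM-1-Fc plus P- or E-selectin-Fc (5 μg/mL, 1 h). Human blood cells from healthy donors were density-separated and suspended in HEPES-buffered salt solution. Cells were exposed 10 min to PBS or test compound (up to 30 μM), then perfused at 2 dynes/cm2. Video ran 2 min at 7.5 frames/s. Centroids were tracked over 10 s; < 1 μm/s counted as arrested; capture and rolling velocity scored.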"}, "human P-selectin": {"target": "human P-selectin (Homo sapiens, UniProt P16109)", "experiment": "Biacore binding assay, human P-selectin", "conditions": "from Kd 22 nM"}, "[7]": {"tested_on": "leukocyte rolling in cremaster venules", "experiment": "Intravital microscopy of mouse cremaster, leukocyte rolling", "format": "in vivo", "conditions": "4 μmol/kg IV", "summary_of_the_method": "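Mice under IP ketamine/xylazine/atropine were kept on a 37°C blanket. Test compound (4 μmol/kg in saline) or saline was given through a jugular cannula. The cremaster was superfused with bicarbonate-buffered saline (5% CO2 in N2). Venules 30–40 μm were viewed 15–25 min post-surgical stimulation, seven per mouse. Velocities of 5–10 rolling leukocytes per venule were tracked over 2 s; mean and median were taken.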"}, "[8]": {"tested_on": "human neutrophil and monocyte rolling and arrest on ICAM-1/P-selectin substrate", "experiment": "In vitro flow assay on ICAM-1/P-selectin substrate under shear", "format": "cell-based", "summary_of_the_method": "as §3"}, "[9]": {"tested_on": "platelet-leukocyte aggregate formation", "experiment": "Platelet-leukocyte aggregates in human whole blood, dual-label flow cytometry", "format": "cell-based", "conditions": "40 μM, PAR1-activating peptide", "summary_of_the_method": "as §2"}, "P-selectin [10]": {"target": "P-selectin", "conditions": "P-selectin inhibitor; cited from earlier work"}, "[11]": {"tested_on": "human platelet-monocyte aggregation", "conditions": "cited from earlier work"}, "[12]": {"conditions": "Biacore, compared with P-selectin"}, "[13]": {"conditions": "fold lower, densities < 5 RU vs 60 RU"}},
  "note": "Square brackets hold non-standard residues; d marks the D form. Peptide text beside a SMILES is read from it. * marks the point of attachment. X1 = CC(=O)N[C@@H]1[C@@H](O[C@@H]2O[C@H](CO)[C@H](O)[C@H](O)[C@H]2O)[C@@H](O)[C@@H](CO[C@@H]2O[C@H](CO)[C@@H](O[C@@H]3O[C@H](CO)[C@H](O)[C@H](O[C@]4(C(=O)O)C[C@H](O)[C@@H](NC(C)=O)[C@H]([C@H](O)[C@H](O)CO)O4)[C@H]3O)[C@H](O[C@@H]3O[C@@H](C)[C@@H](O)[C@@H](O)[C@@H]3O)[C@H]2NC(C)=O)O[C@@H]1*; Phe(4-CH2SO3H) = N[C@@H](Cc1ccc(CS(=O)(=O)O)cc1)C(=O)O; Mca = COc1ccc2c(CC(=O)*)cc(=O)oc2c1",
  "data": [
    {"smiles": "COc1ccc2c(CC(=O)NCCCC[C@H](N)C(=O)N[C@@H](CCC(=O)O)C(=O)N[C@@H](Cc3ccc(CS(=O)(=O)O)cc3)C(=O)N[C@@H](CCC(=O)O)C(=O)N[C@@H](Cc3ccc(CS(=O)(=O)O)cc3)C(=O)N[C@@H](CC(C)C)C(=O)N[C@@H](CC(=O)O)C(=O)N[C@@H](Cc3ccc(CS(=O)(=O)O)cc3)C(=O)N[C@@H](CC(=O)O)C(=O)N[C@@H](Cc3ccccc3)C(=O)N[C@@H](CC(C)C)C(=O)N3CCC[C@H]3C(=O)N[C@@H](CCC(=O)O)C(=O)N[C@H](C(=O)N[C@@H](CCC(=O)O)C(=O)N3CCC[C@H]3C(=O)N[C@@H](CC(C)C)C(=O)O)[C@@H](C)O[C@H]3O[C@H](CO[C@@H]4O[C@H](CO)[C@@H](O[C@@H]5O[C@H](CO)[C@H](O)[C@H](O[C@]6(C(=O)O)C[C@H](O)[C@@H](NC(C)=O)[C@H]([C@H](O)[C@H](O)CO)O6)[C@H]5O)[C@H](O[C@@H]5O[C@@H](C)[C@@H](O)[C@@H](O)[C@@H]5O)[C@H]4NC(C)=O)[C@H](O)[C@H](O[C@@H]4O[C@H](CO)[C@H](O)[C@H](O)[C@H]4O)[C@H]3NC(C)=O)cc(=O)oc2c1", "note": "[GSnP-6] (H-K(Mca)E[Phe(4-CH2SO3H)]E[Phe(4-CH2SO3H)]LD[Phe(4-CH2SO3H)]DFLPET(X1)EPL-OH; N-terminus and C-terminus assumed)", "values": [
      {"measurement": "binding to E-selectin (in words)", "setting": "E-Sel-Ig; [12]", "result": "lower affinity"},
      {"measurement": "affinity of E-Sel-Ig for immobilized GSnP-6 relative to P-Sel-Ig", "setting": "E-Sel-Ig; [13]", "result": "~ 25 fold"},
      {"measurement": "IC50", "setting": "[1]", "result": "~30", "unit": "µM"},
      {"measurement": "inhibition of platelet-monocyte aggregate formation", "setting": "[2]", "result": 47, "unit": "%"},
      {"measurement": "inhibition of platelet-neutrophil aggregate formation", "setting": "[2]", "result": 42, "unit": "%"},
      {"measurement": "microarray binding to P-selectin (in words)", "setting": "P-selectin [3]", "result": "bound to P-selectin more strongly than to E- or L-selectin"},
      {"measurement": "platelet accumulation, median integrated platelet fluorescence (in words)", "setting": "[4]", "result": "limited platelet signal"},
      {"measurement": "platelet aggregation and platelet-PMN binding (in words)", "setting": "[4]", "result": "significantly reduced"},
      {"measurement": "binding to L-selectin (in words)", "setting": "L-Sel-Ig; [12]", "result": "lower affinity"},
      {"measurement": "affinity of L-Sel-Ig for immobilized GSnP-6 relative to P-Sel-Ig", "setting": "L-Sel-Ig; [13]", "result": "~ 25 fold"},
      {"measurement": "stability at low pH", "setting": "[5]; pH 5, T = 37°C", "result": "without observed degradation products"},
      {"measurement": "stability at high temperature", "setting": "[5]; pH 7.5, T = 60°C", "result": "without observed degradation products"},
      {"measurement": "inhibition of E-selectin interactions (in words)", "setting": "E-selectin Fc chimera", "result": "not observed"},
      {"measurement": "Kd to murine P-selectin relative to human P-selectin", "setting": "mouse P-selectin", "result": "~ 9 fold"},
      {"measurement": "leukocyte rolling and arrest on ICAM-1 and E-selectin (in words)", "setting": "[6]", "result": "did not perturb"},
      {"measurement": "experimental interaction energy with P-selectin", "setting": "human P-selectin", "result": -10.5, "unit": "kcal/mol"},
      {"measurement": "increase in median rolling velocities vs saline", "setting": "[7]", "result": 2, "unit": "fold"},
      {"measurement": "mean leukocyte rolling velocity", "setting": "[7]; 15-25 min after surgical stimulation", "result": "74.9 ± 3.4", "unit": "μm/s"},
      {"measurement": "inhibition of rolling and arrest", "setting": "[8]; 6 μM, human neutrophils and monocytes", "result": 80, "unit": "%"},
      {"measurement": "IC50", "setting": "[8]; read-out: IC50, inhibition of neutrophil capture in shear flow, human neutrophils, 2 dynes/cm^2", "result": 5, "unit": "µM"},
      {"measurement": "inhibition of platelet-monocyte aggregate formation", "setting": "[9]", "result": 72, "unit": "%"},
      {"measurement": "inhibition of platelet-neutrophil aggregate formation", "setting": "[9]", "result": 65, "unit": "%"}
    ]},
    {"smiles": "O=C(O)c1c(O)c(Cc2ccc(Cl)cc2)nc2c3c(ccc12)CCCC3", "note": "[PSI-697]", "values": [
      {"measurement": "Kd", "setting": "P-selectin [10]", "result": "~200", "unit": "µM"},
      {"measurement": "inhibition of human platelet-monocyte aggregation (in words)", "setting": "[11]", "result": "only weakly inhibits"}
    ]}
  ]
}
